ChEMBL document CHEMBL5352504, “PINK1-Dependent Mitophagy Inhibits Elevated Ubiquitin Phosphorylation Caused by Mitochondrial Damage” (J Med Chem, 2023)
Activity calls are given as the source filed them. The rule behind the calls is not given here.

How the values were obtained:
[1] = biological target: Serine/threonine-protein kinase PINK1, mitochondrial (Homo sapiens) (UniProt Q9BXM7); experiment: Activation of PINK1 in human HeLa cells transfected with Parkin assessed as increase in Parkin phosphorylation at serine 65 at 50 uM incubated for 1 hr by Western blot analysis; format: cell-based
Method in brief: (§1)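 HeLa cells transfected with Parkin were exposed to 50 μM compound for 1 h, with 10 μM CCCP for 3 h as a control. Cells were then lysed and immunoblotted for pSer65 Parkin, total Parkin, OPA1 and GAPDH (loading control). Untreated transfected and untransfected cells were included. Blots are representative of three repeat experiments.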

[2] = biological target: Serine/threonine-protein kinase PINK1, mitochondrial (Mus musculus) (UniProt Q99MQ3); experiment: Activation of mouse PINK1 in mouse astrocytes assessed increase in ubiquitin serine 65 phosphorylation at 50 uM incubated for 24 hrs by ELISA analysis; format: cell-based; conditions: Astrocyte, filed as activator
Method in brief: (§2)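 Primary cortical astrocytes came from postnatal day 3 C57BL/6J pups and were used at 70–90% confluence (7–10 days in vitro). Lysates (HEPES/NP-40 lysis, pellet resuspended in RIPA) went to pS65-Ub ELISA. Signal was normalised per μg protein (BCA); mean ± SEM, n = 8.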

[3] = biological target: Serine/threonine-protein kinase PINK1, mitochondrial (Homo sapiens) (UniProt Q9BXM7); experiment: Activation of human PINK1 in human HeLa cells overexpressing Parkin assessed as phosphorylation of ubiquitin at serine 65 at 50 uM and measured after 24 hr by Western blot analysis; format: cell-based
Method in brief: (§3)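 Parkin-transfected HeLa cells received 50 μM compound for 24 h. They were then either lysed directly or given 10 μM CCCP for 3 h before lysis. Lysates were immunoblotted for Ser65-phosphorylated ubiquitin, OPA1 cleavage and GAPDH. Untreated transfected and untransfected cells served as references.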

[4] = biological target: Serine/threonine-protein kinase PINK1, mitochondrial (Mus musculus) (UniProt Q99MQ3); experiment: Activation of mouse PINK1 in mouse astrocytes assessed ubiquitin serine 65 phosphorylation at 50 uM preincubated for 24 hrs followed by valinomycin treatment for 5 hrs by ELISA; format: cell-based; conditions: Astrocyte, time 29.0 hrs; method in brief: as §2
HeLa [5] = experiment: Inhibition of ubiquitin phosphorylation in CCCP stimulated human HeLa cells overexpressing Parkin assessed as reduction in CCCP-induced ubiquitin phosphorylation at serine 65 at 50 uM preincubated for 24 hrs followed by CCCP stimulation for 3 hr by Western blot analysis; format: cell-based; conditions: time 27.0 hrs; method in brief: as §3
[6] = biological target: T1, Serine/threonine-protein kinase Pink1, mitochondrial (Tribolium castaneum) (UniProt D6WMX4); experiment: Inhibition of recombinant Tribolium castaneum PINK1 using human ubiquitin as substrate assessed as substrate phosphorylation upto 100 uM
T1 sequence (whole entry): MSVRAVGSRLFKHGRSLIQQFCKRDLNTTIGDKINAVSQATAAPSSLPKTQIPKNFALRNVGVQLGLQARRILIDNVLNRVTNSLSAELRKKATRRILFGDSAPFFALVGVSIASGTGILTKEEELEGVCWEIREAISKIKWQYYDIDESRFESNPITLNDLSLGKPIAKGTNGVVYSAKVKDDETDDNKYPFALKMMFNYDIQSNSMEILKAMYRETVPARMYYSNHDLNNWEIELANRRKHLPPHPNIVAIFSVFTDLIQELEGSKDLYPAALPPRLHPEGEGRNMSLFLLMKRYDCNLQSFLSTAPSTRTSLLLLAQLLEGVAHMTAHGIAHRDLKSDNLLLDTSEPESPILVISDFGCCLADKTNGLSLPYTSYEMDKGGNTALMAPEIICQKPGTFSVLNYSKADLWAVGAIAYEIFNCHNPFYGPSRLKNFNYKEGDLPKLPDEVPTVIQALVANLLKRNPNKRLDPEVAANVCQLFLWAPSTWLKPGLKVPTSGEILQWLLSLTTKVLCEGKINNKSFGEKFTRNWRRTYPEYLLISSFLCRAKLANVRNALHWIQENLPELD

[7] = biological target: T1, Serine/threonine-protein kinase Pink1, mitochondrial (Tribolium castaneum); experiment: Inhibition of recombinant Tribolium castaneum PINK1 using human Parkin as substrate assessed as substrate phosphorylation upto 100 uM
[8] = biological target: Serine/threonine-protein kinase PINK1, mitochondrial (Homo sapiens) (UniProt Q9BXM7); experiment: Activation of PINK1 in human HeLa cells transfected with Parkin assessed as prevention of OPA1 cleavage at 50 uM incubated for 1 hr by Western blot analysis; format: cell-based; method in brief: as §1
HeLa [9] = experiment: Inhibition of niclosamide-induced ubiquitin phosphorylation at serine 65 residue in human HeLa cells transfected with YFP-Parkin at 50 uM preincubated for 24 hrs followed by niclosamide stimulation and measured after 1 hr hr by Western blot analysis; format: cell-based; conditions: time 25.0 hrs
Method in brief: (§4)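 YFP-Parkin-transfected HeLa cells were pretreated with 50 μM compound (24 h per legend, 23 h per methods), then given 10 μM CCCP or niclosamide for 1 h. Lysis used AP buffer (Tris pH 7.5, IGEPAL, protease/phosphatase inhibitors). Blots were on PVDF, milk-blocked, primary antibody overnight at 4 °C, HRP detection; probed for pUb, LC3B-I/-II and α-tubulin.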

HeLa [10] = experiment: Induction of mitophagy in human HeLa cells transfected with YFP-Parkin assessed as effect on Parkin localization at 50 uM incubated for 24 hrs by Hoechst 33258 staining based immunofluorescence analysis; format: functional, cell-based
Method in brief: (§5)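 YFP-Parkin-transfected HeLa cells were left untreated or exposed to 50 μM compound alone for 24 h. Cells were PFA-fixed, Triton-permeabilised and immunostained for pSer65-Ub and TOM20 with Hoechst. Confocal imaging assessed mitochondrial fragmentation, YFP-Parkin localisation and ubiquitin phosphorylation.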

MEF [11] = experiment: Induction of mitophagy in wild-type PINK1 harboring mouse immortalized MEF cells overexpressing HA-tagged Parkin assessed as increase in mitophagy at 5 uM incubated for 16 hrs by flow cytometry analysis; format: functional, cell-based
Method in brief: (§6)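 Immortalised MEFs from PINK1 WT or KO mito-QC littermate embryos, overexpressing HA-Parkin, were treated for 16 h. Cells were trypsinised, fixed in 3.7% formaldehyde/200 mM HEPES pH 7.0 and analysed by flow cytometry (≥2 × 10^4 cells). Living cells were gated on scatter, and the untreated-condition gate was applied to all conditions. Percent cells undergoing mitophagy was taken from the GFP/mCherry ratio; n = 3, two-way ANOVA with Sidak test.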

HeLa [12] = experiment: Inhibition of CCCP-induced ubiquitin phosphorylation at serine 65 residue in human HeLa cells transfected with YFP-Parkin at 50 uM preincubated for 24 hrs followed by CCCP stimulation and measured after 1 hr hr by Western blot analysis; format: cell-based; conditions: time 25.0 hrs; method in brief: as §4
HeLa [13] = experiment: (§7) Induction of mitochondrial membrane depolarization in human HeLa cells transfected with YFP-Parkin assessed as prevention of niclosamide induced mitochondrial membrane potential loss at 50 uM preincubated for 24 hrs followed by niclosamide stimulation and measured after 1 hr by Hoechst 33258 staining based immunofluorescence analysis; format: functional, cell-based; conditions: time 25.0 hrs
Method in brief: (§8)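 Mitochondrial membrane potential was read in YFP-Parkin HeLa cells pretreated with 50 μM compound for 24 h, then given 10 μM niclosamide or CCCP for 1 h. Medium was replaced with 5 nM TMRM plus Hoechst for 30 min at 37 °C in the dark. After a PBS wash, live cells were imaged by confocal microscopy at 37 °C, 5% CO2.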

HeLa [14] = experiment: Induction of mitophagy in YFP-Parkin-transfected human HeLa cells assessed as effect on ubiquitin phosphorylation at 50 uM incubated for 24 hrs by Hoechst 33258 staining based immunofluorescence analysis; format: functional, cell-based; method in brief: as §5
MEF [15] = experiment: Induction of mitophagy in PINK1 knockout mouse immortalized MEF cells overexpressing HA-tagged Parkin assessed as increase in mitophagy at 5 uM incubated for 16 hrs by flow cytometry analysis; format: functional, cell-based; method in brief: as §6
HeLa [16] = experiment: Induction of mitochondrial membrane depolarization in human HeLa cells overexpressing Parkin assessed as inhibition of CCCP-induced OPA1 cleavage at 50 uM preincubated for 24 hrs followed by CCCP stimulation and measured after 3 hrs by Western blot analysis; format: functional, cell-based; conditions: time 27.0 hrs; method in brief: as §3
HeLa [17] = experiment: as §7, with “CCCP” for “niclosamide”; format: functional, cell-based; conditions: time 25.0 hrs; method in brief: as §8
HeLa [18] = experiment: Induction of mitophagy in human HeLa cells transfected with YFP-Parkin assessed as effect on mitochondrial fragmentation at 50 uM incubated for 24 hrs by Hoechst 33258 staining based immunofluorescence analysis; format: functional, cell-based; method in brief: as §5
HeLa [19] = experiment: Inhibition of niclosamide-induced ubiquitin phosphorylation at serine 65 residue in human HeLa cells transfected with YFP-Parkin at 50 uM preincubated for 24 hrs followed by niclosamide stimulation and measured after 1 hr hr by Hoechst 33258 staining based immunofluorescence analysis; format: cell-based; conditions: time 25.0 hrs
Method in brief: (§9)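 YFP-Parkin HeLa cells were pretreated with 50 μM compound for 24 h, then given 10 μM CCCP or niclosamide for 1 h. Cells were fixed in chilled 4% PFA, permeabilised with 0.1% Triton, blocked in BSA, then immunostained overnight at 4 °C for pSer65-Ub and TOM20 with Hoechst. YFP-Parkin was imaged by confocal microscopy (40× oil). pUb mitochondrial localisation was quantified from images.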

HeLa [20] = experiment: Inhibition of CCCP-induced ubiquitin phosphorylation at serine 65 residue in human HeLa cells transfected with YFP-Parkin at 50 uM preincubated for 24 hrs followed by CCCP stimulation and measured after 1 hr hr by Hoechst 33258 staining based immunofluorescence analysis; format: cell-based; conditions: time 25.0 hrs; method in brief: as §9
HeLa [21] = experiment: Induction of mitochondrial membrane depolarization in human HeLa cells overexpressing Parkin assessed as inhibition of niclosamide-induced OPA1 cleavage at 50 uM preincubated for 24 hrs followed by niclosamide stimulation and measured after 3 hrs by Western blot analysis; format: functional, cell-based; conditions: time 27.0 hrs

Sequence of Serine/threonine-protein kinase PINK1, mitochondrial (Homo sapiens) (Q9BXM7 whole entry): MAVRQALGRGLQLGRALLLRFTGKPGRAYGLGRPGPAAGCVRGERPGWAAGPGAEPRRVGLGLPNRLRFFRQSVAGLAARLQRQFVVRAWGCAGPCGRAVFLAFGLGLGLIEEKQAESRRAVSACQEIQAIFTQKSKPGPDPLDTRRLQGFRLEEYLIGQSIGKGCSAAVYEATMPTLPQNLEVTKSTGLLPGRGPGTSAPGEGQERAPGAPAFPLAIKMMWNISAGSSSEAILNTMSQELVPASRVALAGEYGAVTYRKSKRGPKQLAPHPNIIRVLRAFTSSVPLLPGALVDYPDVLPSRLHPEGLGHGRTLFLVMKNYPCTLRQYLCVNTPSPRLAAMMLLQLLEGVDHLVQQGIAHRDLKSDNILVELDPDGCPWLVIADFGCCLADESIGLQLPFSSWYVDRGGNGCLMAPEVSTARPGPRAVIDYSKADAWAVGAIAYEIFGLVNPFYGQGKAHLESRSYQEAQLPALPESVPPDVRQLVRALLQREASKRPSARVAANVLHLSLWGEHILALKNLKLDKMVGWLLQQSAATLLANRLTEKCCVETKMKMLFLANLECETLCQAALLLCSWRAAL
Sequence of Serine/threonine-protein kinase PINK1, mitochondrial (Mus musculus) (Q99MQ3 whole entry): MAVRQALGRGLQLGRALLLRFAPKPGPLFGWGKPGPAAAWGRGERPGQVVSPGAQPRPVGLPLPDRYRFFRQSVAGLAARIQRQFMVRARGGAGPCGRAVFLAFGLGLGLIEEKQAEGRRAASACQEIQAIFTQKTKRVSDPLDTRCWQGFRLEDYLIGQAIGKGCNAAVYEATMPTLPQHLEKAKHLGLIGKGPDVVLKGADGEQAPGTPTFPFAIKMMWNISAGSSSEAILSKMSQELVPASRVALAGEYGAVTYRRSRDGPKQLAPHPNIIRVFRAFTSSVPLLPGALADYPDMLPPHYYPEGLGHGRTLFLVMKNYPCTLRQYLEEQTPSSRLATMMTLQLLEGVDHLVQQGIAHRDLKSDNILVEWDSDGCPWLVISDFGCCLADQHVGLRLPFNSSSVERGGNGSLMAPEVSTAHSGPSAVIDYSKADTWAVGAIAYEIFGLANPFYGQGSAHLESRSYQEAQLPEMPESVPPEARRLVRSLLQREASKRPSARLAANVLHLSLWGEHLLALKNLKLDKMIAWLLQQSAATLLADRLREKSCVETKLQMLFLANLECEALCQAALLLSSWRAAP

SMILES: CC(C)Nc1ncnc2[nH]cnc12
- Activity [1]: inactive

SMILES: c1ccc(CNc2ncnc3[nH]cnc23)cc1
- Activity [1]: inactive

SMILES: c1coc(CNc2ncnc3[nH]cnc23)c1
- Activity [2]: Active
- Activity [3]: inactive
- Activity [4]: inactive
- inhibition (HeLa [5]): inactive

SMILES: O=P(O)(O)OP(=O)(O)OP(=O)(O)OC[C@H]1O[C@@H](n2cnc3c(NCc4ccccc4)ncnc32)[C@H](O)[C@@H]1O
- inhibition [6]: inactive
- inhibition [7]: inactive

SMILES: O=P(O)(O)OP(=O)(O)OP(=O)(O)OC[C@H]1O[C@@H](n2cnc3c(NCc4ccco4)ncnc32)[C@H](O)[C@@H]1O
- Activity [3]: inactive
- inhibition (HeLa [5]): inactive

SMILES: CNc1ncnc2[nH]cnc12
- Activity [1]: inactive

SMILES: CC(C)(C)CNc1ncnc2[nH]cnc12
- Activity [1]: inactive

SMILES: CC(C)Nc1ncnc2c1ncn2[C@@H]1O[C@H](CO)[C@@H](O)[C@H]1O
- Activity [8]: inactive
- Activity ([1]; filed as activator): Active

SMILES: OC[C@H]1O[C@@H](n2cnc3c(NCc4ccco4)ncnc32)[C@H](O)[C@@H]1O
- inhibition (HeLa [9]): Active
- inhibition [6]: inactive
- inhibition [7]: inactive
- Activity (HeLa [10]): inactive
- Activity (MEF [11]): Active
- inhibition (HeLa [12]): Active
- Activity [3]: inactive
- Activity (HeLa [13]): inactive
- Activity (HeLa [14]): inactive
- Activity (MEF [15]): inactive
- inhibition (HeLa [16]): inactive
- Activity (HeLa [17]): inactive
- Activity (HeLa [18]): inactive
- inhibition (HeLa [19]): Active
- inhibition (HeLa [20]): Active
- inhibition (HeLa [5]): Active
- inhibition (HeLa [21]): inactive
